Rows were chosen to be rich in hits. Some 1.9% of all compounds tested hit in one or more screens of this group.
ABHD5-PLIN5 inh: ABHD5-PLIN5 interaction inhibitors, primary screen, cell lysate, split luciferase complementation, luminescence. Split G. princeps luciferase complementation, 4 h. inhibition, % at 4 µM. actives 0.78% (n = 360,000);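 active = inhibition above the mean inhibition across every tested compound plus 3 SD, cut at about 22% in these data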;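 note: 0% = DMSO only wells and the 100% control is not disclosed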
TAG inh: inhibitors of triacylglycerol accumulation, primary screen, cell-based, uHTS, fluorescence, H9c2; inhibition, % at 12.5 µM; H9c2 cells, Nile Red lipid (TAG) fluorescence; cells loaded with 200 µM oleic acid; actives 0.66% (n = 230,000);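 active = pattern-corrected inhibition of lipid staining of at least 50% with the nuclear-stain viability signal not falling by more than 50%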;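 note: 0% = DMSO wells and 100% = triacsin C control wells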
FXN GAA850 act: FXN promoter activators, primary screen, cell-based, luciferase luminescence, HEK293 lucGAA850; HEK293 lucGAA850 FXN promoter luciferase reporter, 24 h; percent of 10 µM SAHA response; actives 0.56% (n = 360,000); activation, % at 6 µM; AID 540364, 2011;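 active = activation above the average of all compounds screened plus 3 SD, cutoff fixed separately per campaign, cut at about 7.5% in these data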;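 note: 0% = DMSO wells and 100% = 10 µM SAHA wells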
Rad51 HR inh: human RAD51 strand exchange inhibitors, primary screen, biochemical, fluorescence | DNA repair protein RAD51 homolog 1 (Homo sapiens), Q06609 | hRad51 DNA strand exchange, fluorescence dequenching | inhibition, % at 10 µM | actives 0.085% (n = 200,000) | AID 1385, 2008;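 active = inhibition above 40% at the single screening dose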;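 note: 0% = DMSO control wells and 100% = blanks with heterologous ssDNA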
Target sequence (Q06609 whole entry, looked up): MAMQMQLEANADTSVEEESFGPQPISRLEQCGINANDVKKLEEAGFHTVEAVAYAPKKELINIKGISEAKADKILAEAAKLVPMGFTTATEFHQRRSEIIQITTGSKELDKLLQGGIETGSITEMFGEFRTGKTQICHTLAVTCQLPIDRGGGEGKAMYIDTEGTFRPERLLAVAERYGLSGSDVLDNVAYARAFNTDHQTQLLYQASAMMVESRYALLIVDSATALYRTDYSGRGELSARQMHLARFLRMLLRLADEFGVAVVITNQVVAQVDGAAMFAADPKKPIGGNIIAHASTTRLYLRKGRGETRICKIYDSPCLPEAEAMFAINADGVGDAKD
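Test system: preformed human Rad51 ssDNA filaments. Compound dosing: single dose, 10 µM final compound. Incubation: filaments 15 min 37 °C, then compound 30 min. Technique: FRET fluorescence dequenching, excitation 485 nm, emission 520 nm. Read-out basis: percent inhibition from fluorescence, normalised to plate control and blank means. Benchmarks: plate controls and plate blanks.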
HIF activator: HIF pathway transcriptional activators, primary screen, cell-based, U2OS HRE-luciferase, luminescence; U2OS HRE-luciferase reporter; normalized: DMSO 0%, desferrioxamine 100%; activation, % at 7.5 µM (by protocol); actives 0.32% (n = 300,000);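 active = mean activation of at least 10% of the iron chelator positive control signal, with at least half of replicates also reaching 10%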
Hsp70 activator: Hsp70 transcriptional activators, primary screen, cell-based, HeLa, Hsp70 promoter luciferase, luminescence, 10 µM. HeLa Hsp70 promoter luciferase reporter; scaled: vehicle 0, proteasome-inhibitor control 100%. actives 0.04% (n = 200,000). activation, % at 10 µM;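 active = activation above the mean across all tested compounds plus 3 SD, cutoff set per campaign, cut at about 5.5% in these data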;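 note: 100% = MG132 at 30 µM as the positive control and 0% = DMSO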
ABHD5 PLIN5 conf: ABHD5-PLIN5 interaction inhibitors, confirmation, biochemical, luminescence; shares compounds with ABHD5-PLIN5 inh; inhibition, % at 4 µM; actives 67% (n = 2,200); AID 651612, 2012; in the data active = inhibition above about 23%;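 note: 0% = DMSO vehicle wells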
HNF4 split-luc: HNF4 dimerization inhibitors, counter-screen for ABHD5-PLIN5 interaction inhibitor project, biochemical, split-luciferase complementation, luminescence. shares compounds with ABHD5-PLIN5 inh. inhibition, % at 4 µM. AID 651674, 2012. actives 77% (n = 2,200);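 active = mean inhibition across replicate wells exceeding the computed hit threshold, cut at about 13% in these data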;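 note: light from luciferase halves that rejoin when HNF4 fusion proteins dimerize; 0% = DMSO only wells and the 100% control is not given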
Numbers without * were called inactive; nt = no result shown.

SMILES	ABHD5-PLIN5 inh	TAG inh	FXN GAA850 act	Rad51 HR inh	HIF activator	Hsp70 activator	ABHD5 PLIN5 conf	HNF4 split-luc
CCOC(=O)C1C(OC(=O)c2ccccc2)CC2CCC1N2C (stereo unspecified)	25.7*	nt	-3.0	nt	nt	nt	34.8*	1.4
C=C1C(=O)O[C@@H]2C[C@@H](C)[C@@H]3C=CC(=O)[C@@]3(C)[C@@H](O)[C@H]12	81.8*	72.0*	-14.8	0.9	-3.5	nt	90.8*	90.1*
Cc1c(NP(=S)(C(C)(C)C)C(C)(C)C)c(=O)n(-c2ccccc2)n1C	-0.9	-21.3	0.1	-13.3	0.1	0.7	nt	nt
CCC1([N+](=O)[O-])COP(=O)(NCc2cccnc2)OC1 (stereo unspecified)	7.1	-3.7	0.5	nt	nt	nt	nt	nt
CC/C(=N\Nc1ccccc1)c1c(O)n(-c2ccccc2)c(=O)[nH]c1=O	25.2*	-4.0	-0.3	26.1	nt	nt	16.4	19.4*
CN1C(=O)C(=Cc2ccccc2OS(=O)(=O)c2ccccc2)C(=O)N(C)C1=O	45.4*	-6.8	3.3	nt	-11.2	nt	76.1*	74.5*
Cc1ccc(N=Cc2c(O)n(C)c(=O)n(C)c2=O)cc1	-1.7	-1.1	2.8	nt	0.4	nt	nt	nt
CCN(CC)S(=O)(=O)c1ccc(NN=C(C#N)C#N)cc1	25.8*	nt	-1.3	-1.4	-0.4	-0.1	44.3*	34.8*
CCc1nnc(NS(=O)(=O)c2ccc(N=Cc3c(O)n(-c4ccc(Cl)cc4)c(=O)[nH]c3=O)cc2)s1	30.2*	nt	2.1	-8.4	0.1	-0.4	7.4	15.9*
Cc1cccc(-n2c(O)c(C=Nc3ccc(Br)cn3)c(=O)[nH]c2=O)c1	24.2*	nt	1.9	1.9	0.0	-0.2	6.8	28.1*
CCN(CC)c1ccc(/C=C/[N+](=O)[O-])cc1	53.5*	0.0	0.4	-359.0	0.9	-0.2	96.3*	95.7*
CC1=CC2/C=C(\C)CCC(O)C(O)/C=C/C(=O)C23C(=O)NC(CC(C)C)C3C1C (stereo unspecified)	65.0*	nt	-7.5	-3.0	2.3	3.0	90.4*	102.8*
S=P(Nn1cnnc1)(c1ccccc1)c1ccccc1	29.8*	nt	-0.8	12.2	-0.2	0.2	2.8	2.5
Brc1ccc2c(c1)C(OC1CN3CCC1CC3)c1ccccc1CS2 (stereo unspecified)	28.5*	nt	-4.7	8.3	-1.2	-0.3	10.5	12.4*
COC(=O)C1=C(c2ccccc2)C[C@@H]2CC[C@H]1N2C(=O)NCCO	1.6	-8.3	2.2	-3.4	-0.3	nt	nt	nt
CC1=C(C/C(C)=C/c2ccccc2)/C(=C/CO)[C@@H]2OC(=O)O[C@]2(C)C12CC2	0.4	-19.1	-0.1	-13.5	-1.0	nt	nt	nt
CC(C)S(=O)(=O)N1Cc2ccccc2-n2nncc2C1	-2.0	9.1	1.1	nt	nt	nt	nt	nt
O=C(O)c1ccc(NC(=O)N2C[C@H]3C[C@@H](C2)c2cccc(=O)n2C3)cc1	-3.4	nt	0.0	nt	0.0	nt	nt	nt
CCN1CCC(O)(c2ccccc2)C(C(=O)c2ccccc2)C1 (stereo unspecified)	4.0	2.9	0.6	-4.7	0.2	-0.4	nt	nt
CN(C)c1ccc(/C=C/c2cc[n+](C)c3ccccc23)cc1	22.6*	-25.3	-9.8	16.5	nt	-0.1	30.9*	30.4*
Cc1ccccc1CN1Cc2cnnn2-c2ccccc2C1C#N (stereo unspecified)	73.9*	56.8	0.0	nt	nt	nt	96.2*	96.4*
CNS(=O)(=O)c1ccc(N=Cc2c(O)n(-c3ccc(C)cc3)c(=O)[nH]c2=O)cc1	27.6*	6.6	3.1	-16.5	-0.2	nt	10.3	37.2*
Cc1ccc(-n2c(O)c(C=Nc3ccc(S(N)(=O)=O)cc3)c(=O)[nH]c2=O)cc1	7.2	12.5	0.0	10.8	0.1	-0.3	nt	nt
C[CH2][Hg][S]c1ccccc1C(=O)O	28.4*	98.9	-3.4	nt	nt	nt	49.4*	83.2*
Cc1ccc(N2C(=O)NC(=O)/C(=C/c3cnc(-c4ccccc4)nc3)C2=O)cc1C	33.2*	nt	3.3	17.6	1.1	0.0	86.8*	73.4*
SMILES	ABHD5-PLIN5 inh	TAG inh	FXN GAA850 act	Rad51 HR inh	HIF activator	Hsp70 activator	ABHD5 PLIN5 conf	HNF4 split-luc
CN1C(=O)C(=Cc2ccc(OCC(=O)Nc3ccccc3)cc2)C(=O)N(C)C1=O	50.1*	-20.0	3.1	nt	1.8	nt	12.0	27.5*
CC1=CC(=C2C(=O)NC(=S)NC2=O)C=C(C(F)(F)F)N1C	12.4	1.4	2.2	2.8	0.1	-0.4	nt	nt
O=C1NC(=O)N(c2ccc3c(c2)OCO3)C(=O)/C1=C\c1ccsc1	24.9*	-3.6	1.1	-15.4	0.0	nt	65.7*	56.2*
Clc1ccccc1CN1CCN(c2cccc3[nH]ccc23)CC1	3.3	4.4	1.5	-2.9	-0.3	nt	nt	nt
COC(=O)C1=C(c2ccc3ccccc3c2)C[C@@H]2CC[C@H]1N2C(=O)NC1Cc2ccccc2C1	-4.7	nt	1.1	nt	nt	nt	nt	nt
O=C1NC(=O)N(c2ccc3c(c2)OCO3)C(=O)/C1=C\c1ccc(-c2ccccc2C(=O)O)o1	29.9*	-5.9	-0.2	-7.8	0.1	nt	77.7*	89.2*
COC(=O)C1=C(c2ccc(OCc3ccccc3)cc2)C[C@@H]2CC[C@H]1N2C	2.2	-6.7	-5.9	nt	nt	nt	nt	nt
O=c1nc(/C=C/c2ccc(Cl)cc2Cl)cc(C(F)(F)F)[nH]1	35.8*	nt	3.4	nt	0.1	nt	70.2*	47.8*
O=C1NC(=O)N(c2ccc3c(c2)OCO3)C(=O)/C1=C/c1ccc(N2CCCCC2)o1	3.6	nt	0.2	-113.2	-0.1	-0.3	nt	nt
Cn1c(O)c(/C=N/c2ncccn2)c(=O)n(C)c1=O	40.0*	nt	-0.8	-0.7	0.0	-0.1	8.1	23.1*
Cc1ccccc1C(=O)N1Cc2cnnn2-c2ccccc2C1C#N (stereo unspecified)	9.0	-16.0	0.4	nt	nt	nt	nt	nt
COc1ccc(-n2c(O)c(/C(C)=N/Nc3ccccc3)c(=O)[nH]c2=O)cc1	14.7	-11.4	-2.4	21.1	0.0	nt	nt	nt
Cc1c(C=C2C(=O)N(C)C(=O)N(C)C2=O)c(=O)n(-c2ccccc2)n1C	36.2*	2.8	0.5	-16.7	-0.5	-0.3	11.9	50.8*

Screening data from PubChem BioAssay.
